{"data": "Measured values from different studies", "target": "Tyrosine-protein kinase Mer (MERTK, Homo sapiens, UniProt Q12866)", "One construct used (Q12866 21-999)": "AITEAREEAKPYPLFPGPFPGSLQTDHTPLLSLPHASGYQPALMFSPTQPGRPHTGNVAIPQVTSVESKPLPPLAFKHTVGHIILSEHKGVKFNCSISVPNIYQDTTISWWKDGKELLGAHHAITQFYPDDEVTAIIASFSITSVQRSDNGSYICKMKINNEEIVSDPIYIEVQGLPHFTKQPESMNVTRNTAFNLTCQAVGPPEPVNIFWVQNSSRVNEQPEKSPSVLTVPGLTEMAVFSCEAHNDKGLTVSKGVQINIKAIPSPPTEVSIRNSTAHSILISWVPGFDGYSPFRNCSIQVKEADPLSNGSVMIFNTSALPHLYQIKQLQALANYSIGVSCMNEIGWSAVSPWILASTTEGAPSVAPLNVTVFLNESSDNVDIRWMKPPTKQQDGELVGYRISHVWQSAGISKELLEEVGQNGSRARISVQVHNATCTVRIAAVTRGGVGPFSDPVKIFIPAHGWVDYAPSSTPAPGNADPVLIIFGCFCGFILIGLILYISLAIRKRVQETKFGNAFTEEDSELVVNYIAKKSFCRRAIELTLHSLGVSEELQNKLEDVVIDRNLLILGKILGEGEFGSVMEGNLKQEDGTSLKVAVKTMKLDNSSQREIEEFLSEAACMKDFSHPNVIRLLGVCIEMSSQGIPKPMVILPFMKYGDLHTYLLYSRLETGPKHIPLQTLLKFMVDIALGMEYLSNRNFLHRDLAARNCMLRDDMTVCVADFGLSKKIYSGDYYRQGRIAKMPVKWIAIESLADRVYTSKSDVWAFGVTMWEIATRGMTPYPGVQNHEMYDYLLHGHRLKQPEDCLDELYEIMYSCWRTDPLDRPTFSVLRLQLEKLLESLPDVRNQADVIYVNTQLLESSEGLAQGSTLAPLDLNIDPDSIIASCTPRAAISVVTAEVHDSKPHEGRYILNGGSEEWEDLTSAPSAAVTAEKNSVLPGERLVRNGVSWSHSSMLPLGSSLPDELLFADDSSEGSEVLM"}
{"SMILES": "O=C(c1ccc(Nc2ncc(Cl)c(-c3cc4ccccc4s3)n2)cc1)N1CCC(N2CCCC2)CC1", "test": "binding, competition with immobilised ligand", "conditions": "1 µM", "remaining binding": "1.8%"}
{"SMILES": "C[C@@]1(Cc2ccc(C#N)cc2)C(=O)N(c2cc(Cl)cc(Cl)c2)c2ncc(C(=O)NC3(c4nc(C5CCC5)no4)CC3)n21", "test": "cell-free assay, competition with immobilised ligand", "conditions": "1 µM", "remaining binding": "100%"}
{"SMILES": "CN(CCCC(F)(F)F)c1nccc(-c2cnn3ncccc23)n1", "test": "binding", "conditions": "1 µM", "remaining binding": "100%"}
{"SMILES": "FC(F)(F)c1ccc2c(c1)nc(-c1cccnc1)n2C1CC1", "test": "cell-free assay, competition with immobilised ligand", "conditions": "1 µM", "remaining binding": "79%"}
{"SMILES": "COc1ccnn2ncc(-c3ccnc(N(C)C)n3)c12", "test": "binding", "conditions": "1 µM", "remaining binding": "99%"}
{"SMILES": "COc1cc(-c2cn(C3CCc4c(F)cccc4N(CC(F)(F)F)C3=O)nn2)ccc1-n1cnc(C)c1 (stereo not drawn)", "test": "cell-free assay, competition with immobilised ligand", "conditions": "1 µM", "remaining binding": "100%"}
{"SMILES": "O=C(c1ccc(Nc2ncc(Cl)c(-c3ccc(Cl)s3)n2)cc1)N1CCC(N2CCCC2)CC1", "test": "binding, competition with immobilised ligand", "conditions": "1 µM", "remaining binding": "4.3%"}
{"SMILES": "CCCOc1ccc([C@@H]2[C@@H](C(=O)O)[C@H](c3ccc4c(c3)OCO4)CN2CC(=O)Nc2c(CC)cccc2CC)cc1", "test": "cell-free assay, competition with immobilised ligand", "conditions": "1 µM", "remaining binding": "97%"}
{"SMILES": "CNC(=O)[C@@H]1CC[C@@H](n2c(-c3ccc4cnccc4c3)nc3ccc(C(=O)NCc4cccc(C(N)=O)c4)cc32)C1", "test": "binding, competition with immobilised ligand", "conditions": "1 µM", "remaining binding": "100%"}
{"SMILES": "O=C(NCC1CCOCC1)c1n[nH]cc1NC(=O)c1c(F)cccc1F", "test": "binding, competition with immobilised ligand", "conditions": "1 µM", "remaining binding": "98%"}
{"SMILES": "C[C@@H](c1ccc(-n2cnc3c(N)ncnc32)cc1)N1CCc2nn(C)c(Cc3ccccc3)c2C1=O", "test": "binding, competition with immobilised ligand", "conditions": "0.1 µM", "remaining binding": "100%"}
{"SMILES": "C[C@@H]1CCN(c2nccc(-c3cnn4ncccc34)n2)C1", "test": "binding", "conditions": "1 µM", "remaining binding": "100%"}
{"SMILES": "C=CC(=O)N1CCC(C(=O)NCC(=O)N2CCN(c3nc(-c4cnc(N)nc4C(F)F)nc(N4CCOCC4)n3)CC2)CC1", "test": "binding, competition with immobilised ligand", "conditions": "1 µM", "remaining binding": "94%"}
{"SMILES": "CS(=O)(=O)N1CCCC(NC(=O)[C@H](CCC2CCCCC2)NC(=O)c2ccc(CNc3ncnc4c3nnn4-c3ccccc3)cc2)C1 (stereo partly drawn)", "test": "cell-free assay, competition with immobilised ligand", "conditions": "0.1 µM", "remaining binding": "91%"}
{"SMILES": "CCN1CCN(Cc2ccc(C(=O)Nc3ccc(C)c(Oc4ccc5c(c4)CC(=O)N5)c3)cc2C(F)(F)F)CC1", "test": "binding, competition with immobilised ligand", "conditions": "1 µM", "remaining binding": "100%"}
{"SMILES": "CN(C)c1nccc(-c2cnn3ncccc23)n1", "test": "binding", "conditions": "1 µM", "remaining binding": "87%"}
{"SMILES": "O=S(=O)(NC1CCC(c2cc(F)ccc2F)(S(=O)(=O)c2ccc(Cl)cc2)CC1)C(F)(F)F (stereo not drawn)", "test": "cell-free assay, competition with immobilised ligand", "conditions": "1 µM", "remaining binding": "99%"}
{"SMILES": "CN(C)c1nccc(-c2cnc3ncccn23)n1", "test": "binding", "conditions": "1 µM", "remaining binding": "82%"}
{"SMILES": "O=C(c1ccc(Nc2nccc(-c3cc4ccccc4s3)n2)cc1)N1CCC(N2CCCC2)CC1", "test": "binding, competition with immobilised ligand", "conditions": "1 µM", "remaining binding": "42%"}
{"SMILES": "c1cnn2ncc(-c3ccnc(N4CCC45COC5)n3)c2c1", "test": "binding", "conditions": "1 µM", "remaining binding": "87%"}
{"SMILES": "COc1cnc(Nc2cccc(S(N)(=O)=O)c2)nc1N1CCN(c2ccccc2)CC1", "test": "binding, competition with immobilised ligand", "conditions": "1 µM", "remaining binding": "65%"}
